OX1R antag-1: antagonists of human orexin 1 receptor (OX1R) | OX1R-expressing cells, FRET antagonist read-out | Orexin/Hypocretin receptor type 1 (Homo sapiens), O43613 | 330,000 compounds, 1.8% hits | inhibition, % at 6.6 µM; in the data active = inhibition mostly above about 38%, no sharp cut-off; inactive = mostly below about 40%;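 also: 0% = agonist challenge alone and 100% = reference antagonist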
Target sequence (O43613 whole entry, looked up): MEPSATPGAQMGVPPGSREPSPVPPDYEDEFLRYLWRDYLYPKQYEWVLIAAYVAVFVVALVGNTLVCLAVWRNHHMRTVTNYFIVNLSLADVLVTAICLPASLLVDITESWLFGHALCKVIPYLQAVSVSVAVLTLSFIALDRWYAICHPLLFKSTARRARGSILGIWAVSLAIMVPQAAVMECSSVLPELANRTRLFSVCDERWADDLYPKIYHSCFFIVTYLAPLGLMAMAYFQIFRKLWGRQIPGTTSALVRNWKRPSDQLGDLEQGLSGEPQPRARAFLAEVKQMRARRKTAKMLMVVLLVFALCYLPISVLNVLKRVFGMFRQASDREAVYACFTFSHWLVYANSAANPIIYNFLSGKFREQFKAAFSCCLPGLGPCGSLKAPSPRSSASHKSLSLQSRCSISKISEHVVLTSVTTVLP
OX1R antag-2: OX1R (HCRTR1) antagonists, primary screen, fluorescence, CHO/OX1R cells, Fluo-8 calcium, orexin A; Fluo-8 calcium fluorescence; inhibition, % at 5 µM; 330,000 compounds, 0.43% hits;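 active = inhibition above its plate's threshold, mean inhibition of all tested compounds on the plate plus 3 SD, cut at about 37% in these data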;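 also: 0% = orexin A challenge wells and 100% = SB-334867-A antagonist wells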
GPR7 antagonist: GPR7 receptor antagonists, primary screen, cell-based, fluorescence, single concentration; Neuropeptides B/W receptor type 1 (Homo sapiens), P48145; GPR7-expressing cells, fluorescence antagonist assay; inhibition, % at 4.4 µM; 290,000 compounds, 1.1% hits; AID 1861, 2009; in the data active = inhibition above about 16%, passing the limit was not always enough;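 also: cells stimulated with the agonist NPW; 0% = agonist with vehicle and 100% = vehicle without agonist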
GalR3 antagonist: GalR3 antagonists in HEK293 cells, primary screen, cell-based, fluorescence readout. Galanin receptor type 3 (Homo sapiens), O60755. HEK293 GalR3-CNG cAMP membrane potential fluorescence; galR3 body fused to GalR1 C-terminus. inhibition, % at 3 µM. 360,000 compounds, 0.44% hits;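 active = inhibition above the screen-wide average plus 3 SD, cut at about 13% in these data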;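 also: forskolin and galanin both at EC90 stimulate the cells; cAMP rise reported by CNG channel membrane potential dye signal; 0% = forskolin plus galanin with DMSO and 100% = forskolin alone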
Target sequence (O60755 1-299 limits assumed): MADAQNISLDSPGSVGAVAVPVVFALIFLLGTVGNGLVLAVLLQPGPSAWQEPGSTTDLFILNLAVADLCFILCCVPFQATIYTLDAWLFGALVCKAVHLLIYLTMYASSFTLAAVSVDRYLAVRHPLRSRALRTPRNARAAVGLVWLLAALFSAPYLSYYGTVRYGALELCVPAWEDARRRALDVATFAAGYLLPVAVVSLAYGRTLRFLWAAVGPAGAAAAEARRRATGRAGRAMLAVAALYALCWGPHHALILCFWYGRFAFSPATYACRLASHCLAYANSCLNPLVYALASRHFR
CHO parental Ca: ATP-evoked calcium signal inhibitors, parental CHO, primary screen, counter-screen for OX1R antagonist project, cell-based, fluorescence, Fluo-8 calcium dye; parental CHO-K1, ATP-induced calcium, Fluo-8 fluorescence; inhibition, % at 5.6 µM; 330,000 compounds, 0.63% hits;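 active = inhibition above that plate's mean sample inhibition plus 3 SD, cut at about 26% in these data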;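 also: 0% = ATP-challenged DMSO wells and 100% = DMSO wells without ATP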
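Measured by: calcium-sensitive Fluo-8 fluorescence / Test system: CHO parental line / Controls: ATP-challenged DMSO wells low, unchallenged DMSO wells high / Measure: % inhibition / Compound: single nominal dose of 5.6 µM per compound / Replicates: single well per compound, no replicates / Reagent: ATP as calcium-mobilizing challenge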
Numbers without * were called inactive; . = no result shown. An excerpt weighted towards active compounds, which were near 3.1% of everything screened.

SMILES | OX1R antag-1 | OX1R antag-2 | GPR7 antagonist | GalR3 antagonist | CHO parental Ca
O=C(N/N=C/c1ccc2nccnc2c1)c1ccncc1 | 55.0* | -4.5 | 7.6 | -5.1 | -6.9
Cc1nc2ccccc2c2oc(C(=O)NCC3COc4ccccc4O3)cc12 (stereo not drawn) | 85.1* | 10.0 | -5.2 | 1.5 | 41.1*
CN(CC(=O)NCc1ccc(F)cc1)S(=O)(=O)c1cccc2nsnc12 | 57.9 | -15.7 | -2.4 | -3.4 | -9.9
CCCOC(=O)c1cccc(NC(=O)COc2ccc([N+](=O)[O-])cc2)c1 | 34.3 | 24.4 | 9.4 | 3.5 | 31.8*
CCCOC1CCCN(C(=O)c2cc(COc3c(F)cccc3F)on2)C1 (stereo not drawn) | 22.2 | -15.1 | -4.8 | -1.9 | -8.6
Fc1cccc(-c2cc3nc4c(c(N5CCC6(CC5)OCCO6)n3n2)CCCC4)c1 | 29.7 | -29.5 | -7.1 | -1.9 | 1.0
Cc1noc(C)c1CSCC(=O)OCc1nnc(-c2ccc([N+](=O)[O-])cc2)o1 | 46.8* | 0.7 | . | -5.3 | -3.9
Cc1cc(C)c(NC(=O)c2ccccc2CCc2ccccc2)c(C)c1 | 41.2* | 30.8 | -6.3 | -1.0 | 6.8
Nc1[nH]c(=O)nc(Nc2ccccc2)c1N=O | 55.0* | -17.3 | . | -3.9 | 1.6
OC1(C#Cc2c(-c3ccsc3)sc3ccccc23)CCCCC1 | . | . | . | 0.0 | .
O=C(NCCn1cc(SCc2ccccc2F)c2ccccc21)c1c(F)cccc1F | 25.5 | 1.9 | 13.4 | . | 80.2*
CCC(C)NC(=O)COC(=O)c1cccnc1Nc1ccccc1F (stereo not drawn) | 61.5* | -5.6 | 0.1 | -0.3 | -15.7
O=C(NCc1ccc(Cl)cc1)c1ccccc1CCc1ccccc1 | 32.5 | -19.8 | -5.7 | -2.0 | -17.3
O=C1NC[C@@H](CCCCN2CCN(Cc3ccccc3)C(=O)C2=O)N(CC2CCCCC2)C1=O | . | . | . | -6.5 | .
O=S(=O)(Nc1cccc(-n2cnnn2)c1)c1cc(Br)ccc1Br | 15.5 | -0.6 | -3.8 | 0.7 | 1.6
Cc1cc(C)c2cc(C#N)c(NCCOC(=O)c3ccccc3C)nc2c1 | 36.5* | -0.4 | -17.1 | 4.1 | -41.8
COc1ccc(CNC(=O)c2cc3c(C)nc4ccccc4c3o2)c(OC)c1 | 55.6* | -12.5 | 0.2 | . | 56.7*
O=C(COC(=O)c1ccc([N+](=O)[O-])s1)NC(=O)NCc1ccccc1 | 49.0* | -7.4 | 9.1 | -3.3 | -6.6
O=C(O)c1cc([N+](=O)[O-])c(Sc2nc3ccccc3[nH]2)c([N+](=O)[O-])c1 | 19.2 | 2.3 | 5.5 | -12.4 | 0.2
O=C(CCN1CCCCC1)N1CCc2c([nH]c3ccccc23)C1c1cccnc1 (stereo not drawn) | . | . | . | -4.3 | .
NS(=O)(=O)c1cccc(NC(=O)CN2CCc3ccccc32)c1 | 11.7 | 7.4 | -3.0 | 1.4 | 14.2
COC(=O)C1=C(C)N(Cc2cccc(C(F)(F)F)c2)C(=NCc2ccc3c(c2)OCO3)NC1c1cccc(Cl)c1 (stereo not drawn) | . | . | . | -6.9 | .
COc1ccc2[nH]c3c(N4CCc5ccccc5C4)ncnc3c2c1 | 51.7 | 12.1 | 13.0 | -3.0 | 15.2
Cc1nnc2sc(SCC(=O)N3CCc4ccccc43)nn2c1=O | . | . | . | -6.6 | .
Nc1c(C(=O)c2cccs2)oc2ccccc12 | 68.0* | 6.1 | -10.6 | -7.6 | -8.2
SMILES | OX1R antag-1 | OX1R antag-2 | GPR7 antagonist | GalR3 antagonist | CHO parental Ca
O=C(O)c1cccc(N2C(=O)c3cc([N+](=O)[O-])cc4cc([N+](=O)[O-])cc(c34)C2=O)c1 | 96.2* | 1.4 | -5.2 | 0.0 | -4.3
CCN(CC)c1ccc2c(-c3ccc(S(=O)(=O)O)cc3S(=O)(=O)[O-])c3ccc(=[N+](CC)CC)cc-3oc2c1 | -37.6 | 92.8* | 69.5* | . | 74.9*
N#CC(=C=[N-])c1nc2ccccc2nc1-[n+]1cccc(NC(=O)c2ccccc2)c1 | 25.5 | -9.6 | -6.3 | 3.1 | -6.0
CCCCCCc1cc2cc(C(N)=O)c(=N)oc2cc1O | 55.5* | -21.5 | -6.2 | . | -7.1
CCOC(=O)c1sc(NC(=O)Nc2ccccc2)cc1C | 61.3* | 27.7 | 12.6 | -2.8 | 22.0
CC1(C)OC2OC(C3COC(=O)O3)C(OC(=O)c3ccccc3)C2O1 (stereo not drawn) | . | . | . | -6.4 | .
CC1CCN(C(=O)C(NS(=O)(=O)c2cccc3nsnc23)C(C)C)CC1 (stereo not drawn) | 43.1* | 2.6 | 2.9 | -8.2 | -13.3
CCCCCCCCN1C(=O)[C@@H](CC(=O)NCCCCc2ccccc2)C[C@@]2(C(=O)OC)C1=C[C@H](C(C)(C)C)O[C@@H]2C | . | . | . | 0.2 | .
O=C(Cc1cccs1)N(CC1CCCO1)C1(C(=O)NC2CCCC2)CCCCC1 (stereo not drawn) | 10.5 | -27.6 | 37.3* | -3.1 | -24.3
COc1ccc(NC2CCCN(C(=O)c3cn(C)c4ccccc34)C2)cc1 (stereo not drawn) | 38.5* | -6.0 | 1.3 | 3.3 | -19.5
COc1cccc(NC(=O)CN2C(=O)CSc3ccc(S(=O)(=O)N4CCOCC4)cc32)c1 | 11.0 | -12.6 | -5.9 | -5.5 | -14.4
CCc1cc[n+](-c2nc3ccccc3nc2C(=C=[N-])C#N)cc1 | 74.0* | -13.6 | -0.2 | -2.9 | -2.0
C[C@@H]1CN([C@@H](C)CO)C(=O)CCCn2nncc2CO[C@H]1CN(C)S(=O)(=O)c1ccccc1C#N | . | . | . | -4.7 | .
CC(C)=CCN1C(=O)[C@]2(OCCC=C[C@H]2C)c2c(Br)cccc21 | . | . | . | -7.2 | .
Cc1nc(SCC(=O)NNC(=O)c2ccc(F)cc2)c2ccccc2n1 | 14.3 | -30.3 | . | -7.8 | -15.9
CC(=O)c1cccc(Nc2ncnc3ccc(Br)cc23)c1 | 73.5* | -12.9 | -3.1 | -7.9 | -27.0
COc1ccccc1C(=O)NC(=Nc1nc2ccccc2o1)NC(=O)c1ccccc1OC | 35.7* | 81.5* | -2.4 | -3.4 | 48.0*
c1ccc(C(c2nnnn2Cc2cccs2)N2CCN(C3CCCC3)CC2)cc1 (stereo not drawn) | 12.1 | -22.7 | -1.0 | -3.5 | -9.1
COc1ccc(C(C)=O)cc1CSC(=S)N1CCSCC1 | . | . | . | -3.8 | .
C=CCOC(=O)c1[nH]c2c(c1C)C(=O)CC(c1cc(OC)c(OC)c(OC)c1)C2 (stereo not drawn) | 24.4 | 15.2 | 14.5 | . | 33.0*
CC1Oc2ccccc2C=C1/C=N/NC(=O)c1ccccc1O (stereo not drawn) | 75.2* | 8.8 | 8.9 | -3.0 | -2.0
O=C(Oc1cccc(Nc2ncnc3ccccc23)c1)c1cccnc1 | 39.0 | 3.5 | 8.9 | -6.4 | 5.5
CCCNC(=O)C1(C)CCN1C(=O)c1cc(C)n(C)n1 (stereo not drawn) | . | . | . | -6.0 | .
Cc1cc(/C=C2\SC(=S)NC2=O)c(C)n1-c1ccccc1 | 45.3* | -18.2 | -6.5 | -4.4 | -15.8
COc1cc(OC)cc(C(=O)Nc2cc(C)nn2-c2ccccc2)c1 | 9.1 | -24.8 | -13.2 | -1.7 | -11.1

Screening results (PubChem BioAssay)
